From ChEMBL document CHEMBL1250469, “Design, synthesis, and biological evaluation of ketoprofen analogs as potent cyclooxygenase-2 inhibitors” (Bioorg Med Chem, 2010)

Species on record: Ovis aries
Test: Selectivity index, ratio of IC50 for sheep COX1 to IC50 for COX2
How it was run: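 Ratio of IC50 for COX-1 to IC50 for COX-2. Both come from the ovine chemiluminescent COX assay, with arachidonic acid as substrate and a naphthalene hydrazide luminescence read-out. Each IC50 is the mean of two determinations.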

CS(=O)(=O)c1ccc(-c2cc(C(=O)O)c3cccc(C(=O)c4ccccc4)c3n2)cc1
Ratio IC50: 231

CS(=O)(=O)c1ccc(-c2cc(C(=O)O)c3cc(C(=O)c4ccccc4)ccc3n2)cc1
Ratio IC50: 317

[N-]=[N+]=Nc1ccc(-c2cc(C(=O)O)c3cc(C(=O)c4ccccc4)ccc3n2)cc1
Ratio IC50: > 1300

CC(=O)Nc1ccc(-c2cc(C(=O)O)c3cccc(C(=O)c4ccccc4)c3n2)cc1
Ratio IC50: 115

[N-]=[N+]=Nc1ccc(-c2cc(C(=O)O)c3cccc(C(=O)c4ccccc4)c3n2)cc1
Ratio IC50: 1150

CC(=O)Nc1ccc(-c2cc(C(=O)O)c3cc(C(=O)c4ccccc4)ccc3n2)cc1
Ratio IC50: 256
